Experimental data published in ChEMBL document CHEMBL4819011, “Structure-based discovery of 1H-indole-2-carboxamide derivatives as potent ASK1 inhibitors for potential treatment of ulcerative colitis” (Eur J Med Chem, 2021).
Active and inactive are the calls of the source. No cut-off for these calls is given here.

Key:
[1] = biological target: T1, Mitogen-activated protein kinase kinase kinase 5 (Mus musculus) (UniProt O35099); assay: In vivo inhibition of ASK1 in DSS-induced ulcerative colitis ICR mouse model assessed as downregulation of phosphorylation of p38 in colon at 25 mg/kg, po qd measured after 7 days by western blot assay; assay type: functional, organism-based; conditions: time 7.0 day
T1 sequence (whole entry): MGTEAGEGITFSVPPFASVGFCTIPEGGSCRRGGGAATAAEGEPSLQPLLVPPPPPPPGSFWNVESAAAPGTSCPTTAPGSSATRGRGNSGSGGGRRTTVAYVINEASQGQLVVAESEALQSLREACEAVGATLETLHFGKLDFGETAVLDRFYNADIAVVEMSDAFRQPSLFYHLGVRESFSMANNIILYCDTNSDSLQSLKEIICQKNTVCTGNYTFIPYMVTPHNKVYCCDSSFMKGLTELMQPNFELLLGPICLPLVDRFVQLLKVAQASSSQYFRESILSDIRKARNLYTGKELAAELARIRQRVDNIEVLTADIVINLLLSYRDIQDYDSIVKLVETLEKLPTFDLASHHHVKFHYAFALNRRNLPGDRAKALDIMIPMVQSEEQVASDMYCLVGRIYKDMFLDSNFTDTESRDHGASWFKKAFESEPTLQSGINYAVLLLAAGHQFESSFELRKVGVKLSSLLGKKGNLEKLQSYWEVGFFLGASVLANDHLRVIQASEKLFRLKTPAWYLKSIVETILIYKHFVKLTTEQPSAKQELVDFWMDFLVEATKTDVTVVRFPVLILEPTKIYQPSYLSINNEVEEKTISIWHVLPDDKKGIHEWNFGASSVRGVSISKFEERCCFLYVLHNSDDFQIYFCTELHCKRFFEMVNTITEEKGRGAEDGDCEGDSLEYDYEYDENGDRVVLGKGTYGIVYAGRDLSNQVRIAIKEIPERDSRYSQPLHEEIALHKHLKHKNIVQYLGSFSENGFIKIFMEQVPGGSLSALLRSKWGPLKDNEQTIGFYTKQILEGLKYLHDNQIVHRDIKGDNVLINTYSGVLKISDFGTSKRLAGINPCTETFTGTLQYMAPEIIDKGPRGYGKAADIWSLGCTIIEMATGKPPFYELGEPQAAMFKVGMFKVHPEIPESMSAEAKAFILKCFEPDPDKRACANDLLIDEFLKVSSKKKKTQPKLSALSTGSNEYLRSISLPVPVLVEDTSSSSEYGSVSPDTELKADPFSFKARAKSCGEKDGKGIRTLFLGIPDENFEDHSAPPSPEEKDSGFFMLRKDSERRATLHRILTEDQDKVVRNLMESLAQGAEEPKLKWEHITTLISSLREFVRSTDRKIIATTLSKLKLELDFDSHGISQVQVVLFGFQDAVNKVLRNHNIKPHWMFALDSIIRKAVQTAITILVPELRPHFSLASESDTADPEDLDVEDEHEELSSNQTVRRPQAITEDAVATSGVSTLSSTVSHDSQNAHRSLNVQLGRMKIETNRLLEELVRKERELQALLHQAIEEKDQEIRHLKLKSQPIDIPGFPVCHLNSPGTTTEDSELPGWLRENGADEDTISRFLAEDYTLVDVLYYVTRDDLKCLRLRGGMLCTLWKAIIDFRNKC
Summary of the method: (§1)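 Colons from ICR mice given 7 days of DSS plus 25 mg/kg po qd. Tissue homogenised in ice-cold RIPA buffer and protein quantified by BCA. Proteins separated by SDS-PAGE, transferred to PVDF and blocked in 5% BSA. Probed overnight at 4 °C for total and phospho ASK1, MKK3/6, MKK4/7, p38 and JNK, with GAPDH as loading control. Detected with HRP anti-rabbit secondary and ECL. Phosphorylated protein normalised to its unphosphorylated form.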

Mus musculus [2] = assay: Anti-ulcerative colitis activity against DSS-induced ulcerative colitis ICR mouse model assessed as colon shortening at 25 mg/kg, po qd measured after 7 days (reference value: 26.7%); assay type: functional; conditions: time 7 day
Summary of the method: (§2)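 Male ICR mice (18–22 g, 6–8 weeks) given 3% DSS (w/v) in drinking water for 7 days, water changed every two days. Dosed 25 mg/kg po once daily in CMC-Na aqueous vehicle during DSS exposure; vehicle-treated water and DSS groups served as controls, n = 6 per group. Body weight, stool consistency and rectal bleeding recorded daily. DAI is the mean of the weight-loss (0–4), stool (0–2) and blood (0–2) scores. Colon length measured at sacrifice. Mean ± SEM.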

[3] = Oral bioavailability in Sprague-Dawley rat at 5 mg/kg measured for 24 hrs by LC-MS/MS analysis; assay type: ADME, organism-based; conditions: in vivo
Mus musculus [4] = assay: Anti-inflammatory activity against DSS-induced ulcerative colitis ICR mouse model assessed as decrease of IL-1 beta level in colon at 25 mg/kg, po qd measured after 7 days by ELISA; assay type: functional, organism-based; conditions: time 7.0 day
Summary of the method: (§3)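 Colon tissue collected from ICR mice after 7 days of 3% DSS drinking water plus 25 mg/kg po qd dosing. Tissue homogenised and centrifuged; IL-1β, IL-6 and TNF-α in the supernatant measured with mouse ELISA kits.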

Mus musculus [5] = assay: Anti-ulcerative colitis activity against DSS-induced ulcerative colitis ICR mouse model assessed as decrease of infiltration of inflammatory cells in colon at 25 mg/kg, po qd measured after 7 days by H and E staining method; assay type: functional, organism-based; conditions: time 7.0 day
Summary of the method: (§4)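 ICR mice given 3% DSS in drinking water for 7 days with 25 mg/kg po qd in CMC-Na vehicle. At sacrifice, colons fixed in 4% formaldehyde, paraffin-embedded, sectioned at 4 µm and stained with hematoxylin and eosin. Histopathology examined by light microscopy.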

Mus musculus [6] = assay: Anti-ulcerative colitis activity against DSS-induced ulcerative colitis ICR mouse model assessed as decrease of colonic tissue damage at 25 mg/kg, po qd measured after 7 days by H and E staining method; assay type: functional, organism-based; conditions: time 7.0 day; summary of the method: as §4
[7] = Volume of distribution at steady state in Sprague-Dawley rat at 1 mg/kg, iv measured for 24 hrs by LC-MS/MS analysis; assay type: ADME, organism-based; conditions: in vivo, read-out: Vdss
Summary of the method: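 Male SD rats, fasted 24 h, n = 3. Single iv dose of 1 mg/kg given as a solution in 10% DMAC + 10% (30% Solutol HS 15 in water) + 80% saline. Venous blood (about 150 µL) collected into heparin tubes at 0.083, 0.25, 0.5, 1, 2, 4, 8 and 24 h. Plasma protein-precipitated with ACN containing dexamethasone IS, analysed by LC-MS/MS. Parameters calculated in DAS 2.1.1; mean ± SD.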

Mus musculus [8] = assay: Anti-inflammatory activity against DSS-induced ulcerative colitis ICR mouse model assessed as decrease of TNF-alpha level in colon at 25 mg/kg, po qd measured after 7 days by ELISA; assay type: functional, organism-based; conditions: time 7.0 day; summary of the method: as §3
[9] = biological target: T1, Mitogen-activated protein kinase kinase kinase 5 (Mus musculus); assay: In vivo inhibition of ASK1 in DSS-induced ulcerative colitis ICR mouse model assessed as downregulation of phosphorylation of ASK1 in colon at 25 mg/kg, po qd measured after 7 days by western blot assay; assay type: functional, organism-based; conditions: time 7.0 day; summary of the method: as §1
Mus musculus [10] = assay: Anti-ulcerative colitis activity against DSS-induced ulcerative colitis ICR mouse model assessed as recovery of body weight loss at 25 mg/kg, po qd measured after 7 days; assay type: functional, organism-based; conditions: time 7.0 day; summary of the method: as §2
[11] = biological target: T1, Mitogen-activated protein kinase kinase kinase 5 (Mus musculus); assay: In vivo inhibition of ASK1 in DSS-induced ulcerative colitis ICR mouse model assessed as downregulation of phosphorylation of MKK3/6 in colon at 25 mg/kg, po qd measured after 7 days by western blot assay; assay type: functional, organism-based; conditions: time 7.0 day; summary of the method: as §1
Mus musculus [12] = assay: Anti-inflammatory activity against DSS-induced ulcerative colitis ICR mouse model assessed as decrease of IL-6 level in colon at 25 mg/kg, po qd measured after 7 days by ELISA; assay type: functional, organism-based; conditions: time 7.0 day; summary of the method: as §3
[13] = biological target: T1, Mitogen-activated protein kinase kinase kinase 5 (Mus musculus); assay: In vivo inhibition of ASK1 in DSS-induced ulcerative colitis ICR mouse model assessed as downregulation of phosphorylation of MKK4/7 in colon at 25 mg/kg, po qd measured after 7 days by western blot assay; assay type: functional, organism-based; conditions: time 7.0 day; summary of the method: as §1
Mus musculus [14] = assay: Anti-ulcerative colitis activity against DSS-induced ulcerative colitis ICR mouse model assessed as disease activity index score at 25 mg/kg, po qd measured after 7 days (reference value: 2.83 units); assay type: functional; conditions: time 7 day; summary of the method: as §2
[15] = biological target: T1, Mitogen-activated protein kinase kinase kinase 5 (Mus musculus); assay: In vivo inhibition of ASK1 in DSS-induced ulcerative colitis ICR mouse model assessed as downregulation of phosphorylation of JNK in colon at 25 mg/kg, po qd measured after 7 days by western blot assay; assay type: functional, organism-based; conditions: time 7.0 day; summary of the method: as §1

bioavailability [3]: 75%
Vd [7]: 0.55 L/kg
SMILES: Cc1cc(F)c(C(=O)Nc2cccc(-c3nncn3C(C)C)n2)cc1-n1cnc(C2CC2)c1 [SELONSERTIB]
inhibition [1]: Active
Activity (Mus musculus [2]): 23.4%
Activity (Mus musculus [4]): Active
Activity (Mus musculus [5]): Active
Activity (Mus musculus [6]): Active
Activity (Mus musculus [8]): Active
inhibition [9]: Active
Activity (Mus musculus [10]): inactive
inhibition [11]: Active
Activity (Mus musculus [12]): Active
inhibition [13]: Active
DAI score decrease (Mus musculus [14]): 0.83
inhibition [15]: Active
